The species named for data set [1] is Rattus norvegicus. The experiment in a line: Tissue (cortex) distribution in Albino male CD rats after 5 minutes expressed as percent of injected dose per gram of organ. Format: ADME, organism-based. The note with it: in vivo. The method, boiled down:
(§1)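 Radioligand given in saline into tail vein of male albino CD rats (225-250 g); 100-200 µCi per animal, 1-2 Ci/µmol at injection depending on radioligand. Three rats per time point were decapitated under light ether anaesthesia. Blood, plasma, brain regions and washed organs were weighed and gamma-counted. Uptake is %I.D./g tissue, mean ± SD.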

Data set [2] is filed under the species Rattus norvegicus. As to the kind of experiment: Tissue (spleen) distribution in Albino male CD rats after 15 minutes expressed as percent of injected dose per gram of organ. The class given is ADME, organism-based. To be noted: in vivo, 0.25 h.
For data set [3], the species on record is Rattus norvegicus. The experiment in a line: Tissue (blood) concentration of radioactivity at 30 min post-injection into Albino male CD rats with vehicle. Format: ADME, organism-based. To be noted: in vivo, 0.5 h. The method, boiled down: (§2)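 Separate groups of five rats received tail-vein PK 11195 (1.4-1.6 mg; 5 mg/kg) in 30 µL DMSO:EtOH 1:1, or vehicle alone, immediately before iv radioligand (90-170 µCi in saline, 0.9-1 Ci/µmol). Rats were decapitated at 30 min and tissues gamma-counted; values are %I.D./g.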

The species entered for data set [4] is Rattus norvegicus. As to the kind of experiment: Tissue (lung) distribution in Albino male CD rats after 90 minutes expressed as percent of injected dose per gram of organ. The class given is ADME, organism-based. To be noted: in vivo, 1.5 h. The gist of the method:
(§3)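 Male albino CD rats (225-250 g) received the 11C-labelled radioligand in saline by tail-vein injection. Three rats per time point were decapitated under light ether anaesthesia at 5, 15, 30, 60 or 90 min. Blood was collected heparinized and plasma separated by centrifugation. The pituitary was dissected from the brain. Lung, liver (three-lobe pieces) and right deltoid muscle were sampled, washed in cold saline, gamma-counted and weighed. Results are %I.D./g.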

For data set [5], the species on record is Rattus norvegicus. The experiment in a line: Tissue (spleen) concentration of radioactivity at 30 min post-injection into Albino male CD rats with vehicle. Format: ADME, organism-based. The note with it: in vivo, 0.5 h. The method, boiled down: (§4)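 Blocking study in male albino CD rats, five per group. Immediately before the 11C radioligand (in saline, i.v. tail vein), rats received 30 µL tail-vein PK 11195 (5 mg/kg; 1.4-1.6 mg) in DMSO:EtOH 1:1, or vehicle. Rats were decapitated at 30 min. Tissues were dissected, washed, gamma-counted and weighed as in the biodistribution study. Results are %I.D./g.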

The species entered for data set [6] is Rattus norvegicus. The experiment in a line: Tissue (pituitary) concentration of radioactivity at 30 min post-injection into Albino male CD rats with vehicle. The class given is ADME, organism-based, Pituitary gland. To be noted: in vivo, 0.5 h. The gist of the method: as §4
For data set [7], the species on record is Rattus norvegicus. The experiment in a line: Tissue (adrenal gland) distribution in Albino male CD rats after 90 minutes expressed as percent of injected dose per gram of organ. The class given is ADME, organism-based. The note with it: in vivo, 1.5 h. The method, boiled down:
as §1

The species entered for data set [8] is Rattus norvegicus. The experiment in a line: Tissue (Muscle) distribution in Albino male CD rats after 15 minutes expressed as percent of injected dose per gram of organ. The class given is ADME, organism-based. The note with it: in vivo, 0.25 h. The gist of the method: as §1
Data set [9] is filed under the species Rattus norvegicus. As to the kind of experiment: Tissue (intestine) distribution in Albino male CD rats after 60 minutes expressed as percent of injected dose per gram of organ. Format: ADME, organism-based. To be noted: in vivo, 1 h. The method, boiled down: as §1
Data set [10] has as its target Translocator protein (Rattus norvegicus) (UniProt P16257). As to the kind of experiment: Tissue (blood) concentration of radioactivity at 30 min post-injection into Albino male CD rats after pretreatment with cold PK 11195. The class given is functional, tissue-based. The method, boiled down:
as §2

Data set [11] is filed under the species Rattus norvegicus. The experiment in a line: Tissue (muscle) distribution in Albino male CD rats after 15 minutes expressed as percent of injected dose per gram of organ. Format: ADME, organism-based. The note with it: in vivo, 0.25 h. The gist of the method: as §3
The species entered for data set [12] is Rattus norvegicus. The experiment in a line: Tissue (blood) concentration of radioactivity at 30 min post-injection into Albino male CD rats with vehicle. The class given is ADME, organism-based. The note with it: in vivo, 0.5 h. The gist of the method:
as §2

Translocator protein (Rattus norvegicus), sequence (P16257 whole entry, looked up): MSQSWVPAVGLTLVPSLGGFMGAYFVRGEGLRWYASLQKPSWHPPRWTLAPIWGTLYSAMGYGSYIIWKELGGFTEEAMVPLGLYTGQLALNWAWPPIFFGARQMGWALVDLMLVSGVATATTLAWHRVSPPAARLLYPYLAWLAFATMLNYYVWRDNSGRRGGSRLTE

Take `Cc1c(C(=O)N(C)Cc2ccccc2)nc2ccccc2c1-c1ccccc1`: the I.D./g is reported as 0.25% in the data set filed under Rattus norvegicus [1]; 1.27% in the data set filed under Rattus norvegicus [2]; 0.01% in the data set listed under Rattus norvegicus [3]; 1.21% in the data set filed under Rattus norvegicus [4]; 0.26% in the data set filed under Rattus norvegicus [5]; 0.11% in the data set listed under Rattus norvegicus [6]. In addition, the I.D./g in the data set listed under Rattus norvegicus [7] is 3.74%; in the data set filed under Rattus norvegicus [8] it was 0.25%; in the data set listed under Rattus norvegicus [9], 0.62%; in data set [10], over 0.02%.
Take `CCC(C)N(C)C(=O)c1nc2ccccc2c(-c2ccccc2F)c1C` (stereo not given): the I.D./g in the data set listed under Rattus norvegicus [1] amounted to 0.1%; in the data set filed under Rattus norvegicus [2], 0.75%; in the data set listed under Rattus norvegicus [4], 1.55%; in the data set listed under Rattus norvegicus [11] it was 0.13%; in the data set listed under Rattus norvegicus [5], 0.28%; in the data set filed under Rattus norvegicus [12], 0.04%. Also, the I.D./g in the data set listed under Rattus norvegicus [6] was 0.09%; in the data set listed under Rattus norvegicus [7], 2.22%; in the data set listed under Rattus norvegicus [9] it was 0.25%; in data set [10], over 0.04%.
As for `CCC(C)N(C)C(=O)c1nc2ccccc2c(-c2ccccc2)c1C` (stereo not given), the I.D./g in the data set listed under Rattus norvegicus [1] worked out at 0.12%; in the data set filed under Rattus norvegicus [2], 0.92%; in the data set listed under Rattus norvegicus [4], 1.27%; in the data set filed under Rattus norvegicus [11], 0.14%; in the data set filed under Rattus norvegicus [5], 0.56%; in the data set filed under Rattus norvegicus [12] it was 0.03%. Further, the I.D./g is 0.25% in the data set filed under Rattus norvegicus [6], 1.8% in the data set listed under Rattus norvegicus [7], 0.4% in the data set filed under Rattus norvegicus [9] and under 0.06% in data set [10].

For the origin of these results see ChEMBL document CHEMBL1134346, “Labeling and evaluation of N-[11C]methylated quinoline-2-carboxamides as potential radioligands for visualization of peripheral benzodiazepine receptors” (J Med Chem, 2001).
